ChEMBL document CHEMBL5344453, “Selective Recognition of c-KIT 1 G-Quadruplex by Structural Tuning of Heteroaromatic Scaffolds and Side Chains” (ACS Med Chem Lett, 2024)

Key:
[1] = system: Quadruplex DNA; test: Stabilization of G-quadruplex c-MYC 5-FAM-TGGGGAGGGTGGGGAGGGTGGGGAAGG-TAMRA- 3 (unknown origin) assessed as change in melting temperature at 1 uM incubated for 1 hr in dark condition by FRET-based melting assay; assay type: nucleic-acid assay
In short: (§1)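 FRET melting of dual-fluorophore-tagged oligonucleotides (200 nM) in 60 mM potassium cacodylate buffer, pH 7.4, with ligand at 1 μM; ΔTm taken against the ligand-free oligonucleotide Tm as control.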

[2] = system: Quadruplex DNA; test: Stabilization of G-quadruplex c-KIT2 5-FAM-GGGCGGGCGCGAGGGAGGGG-TAMRA-3 (unknown origin) assessed as change in melting temperature at 1 uM incubated for 1 hr in dark condition by FRET-based melting assay; assay type: nucleic-acid assay; in short: as §1
[3] = system: Quadruplex DNA; test: Stabilization of G-quadruplex h-TELO 5-FAM-TTGGGTTAGGGTTAGGGTTAGGGA-TAMRA-3 (unknown origin) assessed as change in melting temperature at 1 uM incubated for 1 hr in dark condition by FRET-based melting assay; assay type: nucleic-acid assay; in short: as §1
[4] = system: Quadruplex DNA; test: Stabilization of G-quadruplex c-KIT1 5-FAM-GGGAGGGCGCTGGGAGGAGGG-TAMRA-3 (unknown origin) assessed as change in melting temperature at 3 uM incubated for 1 hr in dark condition by FRET-based melting assay; assay type: nucleic-acid assay
In short: (§2)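 FRET melting of dual-fluorophore (FAM/TAMRA) tagged G-quadruplex (200 nM) in 60 mM potassium cacodylate, pH 7.4. The screen used 1 μM ligand; dose series used 1, 3, 5, 7 and 10 μM. ΔTm was taken against the Tm of the same oligonucleotide without ligand.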

[5] = system: Quadruplex DNA; test: Stabilization of G-quadruplex c-KIT1 5-FAM-GGGAGGGCGCTGGGAGGAGGG-TAMRA-3 (unknown origin) assessed as change in melting temperature at 10 uM incubated for 1 hr in dark condition by FRET-based melting assay; assay type: nucleic-acid assay; in short: as §2
[6] = system: Quadruplex DNA; test: Binding affinity to excessive G-quadruplex c-KIT1 5-FAM-GGGAGGGCGCTGGGAGGAGGG-TAMRA-3 (unknown origin) assessed as fold increase in fluorescence intensity at 1 uM incubated for 1 hr in dark condition by fluorescence spectroscopy assay relative to c-KIT2; assay type: nucleic-acid assay
In short: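 Ligand (1.0 μM) titrated to saturation with increasing G-quadruplex in 100 mM Tris-KCl buffer, pH 7.4. The value is the ratio of the c-KIT 1 fold change in fluorescence intensity to the fold change obtained with VEGF or c-KIT 2.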

[7] = system: Quadruplex DNA; test: Binding affinity to excessive G-quadruplex c-KIT1 5-FAM-GGGAGGGCGCTGGGAGGAGGG-TAMRA-3 (unknown origin) assessed as fold increase in fluorescence intensity at 1 uM incubated for 1 hr in dark condition by fluorescence spectroscopy assay; assay type: nucleic-acid assay
In short: (§3)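 Fluorimetric titration in 100 mM Tris-KCl buffer, pH 7.4. Ligand fixed at 1.0 μM and titrated with increasing concentrations of each G-quadruplex until fluorescence saturation. The fold increase in ligand fluorescence intensity was read, and Kd was derived from the titration plot.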

[8] = system: Quadruplex DNA; test: Binding affinity to excessive G-quadruplex VEGF 5-FAM-CGGGGCGGGCCGGGGGCGGGGT-TAMRA-3 (unknown origin) assessed as fold increase in fluorescence intensity at 1 uM incubated for 1 hr in dark condition by fluorescence spectroscopy assay; assay type: nucleic-acid assay; in short: as §3
[9] = molecular target: Quadruplex DNA; test: Binding affinity to G-quadruplex BCL-2 5-FAM-AGGGGCGGGCGCGGGAGGAAGGGGGCGGGAGCGGGGCTG-TAMRA-3 (unknown origin) assessed as dissociation constant by fluorescence spectroscopy assay; assay type: nucleic-acid assay
In short: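 Fluorimetric titration of ligand held at 1.0 μM with increasing concentrations of G4 or dsDNA until saturation. Change in ligand fluorescence intensity was fitted for Kd. Run in 100 mM Tris-KCl buffer, pH 7.4.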

[10] = molecular target: Quadruplex DNA; test: Binding affinity to G-quadruplex c-KIT1 5-FAM-GGGAGGGCGCTGGGAGGAGGG-TAMRA-3 (unknown origin) assessed as dissociation constant by isothermal titration calorimetry (ITC) assay; assay type: nucleic-acid assay
In short: (§4)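 ITC of ligand binding to folded G4 in 100 mM Tris-KCl buffer, pH 7.4. Kd and stoichiometry were obtained from the isothermal heat curve and binding isotherm.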

[11] = molecular target: Quadruplex DNA; test: Binding affinity to G-quadruplex h-TELO 5-FAM-TTGGGTTAGGGTTAGGGTTAGGGA-TAMRA-3 (unknown origin) assessed as dissociation constant by measuring thermogram by isothermal titration calorimetry (ITC) assay; assay type: nucleic-acid assay; in short: as §4
[12] = system: MCF7; test: Cytotoxicity against human MCF7 cells assessed as cell viability measured after 24 hrs by XTT formazan assay; assay type: functional, cell-based; conditions: MCF7, 24 h
[13] = Cytotoxicity against HEK293 cells assessed as cell viability measured after 24 hrs by XTT formazan assay; assay type: toxicity, cell-based; conditions: human
[14] = Induction of cell permeation in human c-KIT-positive K562 cell membrane assessed as fold increase in (G- quadruplex/antibody complex) BG4 foci at 3 uM measured after 24 hrs by immunofluorescence assay; assay type: functional
In short: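 K562 cells were treated with ligand (3 or 5.5 μM) and immunostained with G4-specific antibody BG4. Nuclear BG4 foci were counted by confocal microscopy and expressed relative to untreated cells.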

[15] = system: K562; test: Attenuation of proto-oncogene expression in human c-KIT-positive K562 cells assessed as reduction in BCL-2 oncogene expression at 6 uM measured after 24 hrs by qRT-PCR analysis relative to control; assay type: functional
In short: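 K562 cells treated 24 h at two doses per ligand (3 and 6 μM, 5.5 and 11 μM; positive control 2 and 4 μM). c-KIT, c-MYC and BCL-2 mRNA measured by qRT-PCR and normalized to housekeeping gene 18s, relative to untreated control.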

[16] = Reduction of c-KIT oncogene expression in human K562 cells transfected with c-KIT plasmid construct assessed as reduction in luciferase expression at 3 uM measured after 36 hrs by luciferase reporter assay; assay type: functional
In short: (§5)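 K562 cells were transfected with luciferase plasmids carrying the c-KIT, c-MYC or BCL-2 promoter G4. They were then treated with ligand (3 and 6 μM or 5.5 and 11 μM), and relative luciferase expression was measured.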

[17] = Reduction of c-MYC oncogene expression in human K562 cells transfected with c-MYC plasmid construct assessed as reduction in luciferase expression at 6 uM measured after 36 hrs by luciferase reporter assay; assay type: functional
In short: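 Promoter luciferase reporter: K562 cells transfected with a c-MYC promoter G4-containing luciferase-expressing plasmid, then ligand-treated at two doses each (3 and 6 μM, or 5.5 and 11 μM); read-out as relative luciferase expression, reported as percent reduction.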

[18] = Reduction of BCL-2 oncogene expression in human K562 cells transfected with BCL-2 plasmid construct assessed as reduction in luciferase expression at 6 uM measured after 36 hrs by luciferase reporter assay; assay type: functional; in short: as §5
[19] = system: K562; test: Induction of apoptosis in human K562 cells assessed as cell death at 6 uM incubated for 24 hrs by FITC-Annexin V and PI analysis relative to control; assay type: functional
In short: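 K562 cells after ligand treatment dual-stained with annexin V and propidium iodide. Apoptotic cell populations (early and late) scored by flow cytometry dot plot analysis.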

## CN(C)CCCNC(=O)c1ccc(-n2cc(-c3ccc4[nH]c5ccccc5c4c3)nn2)cc1
[1]
  ΔTm: 3.2 °C
[2]
  ΔTm: 9.9 °C
[3]
  ΔTm: 4.5 °C
[4]
  ΔTm: 22.6 °C
[5]
  ΔTm: 26.5 °C
[6]
  fold change (FC): 3.2
[7]
  fold change (FC): 5.2
[8]
  fold change (FC): 2.1
[9]
  Kd: 4.8 µM
[10]
  Kd: 1.6 µM
[11]
  Kd: 17.4 µM
[12]
  IC50: 19.8 µM
[13]
  IC50 at 24 h: > 50 µM
[14]
  fold change (FC): 5.4
[15]
  inhibition at 6 µM: 39%
[16]
  inhibition at 3 µM: 22%
[17]
  inhibition at 6 µM: 12.3%
[18]
  inhibition at 6 µM: 15.8%
[19]
  Activity: 63%
